In PMC3025495 (The lancet oncology, 2010):
Where two headings read alike, the source gives them in different places.

Legend:
[1] = test system: human hematopoietic progenitors: erythroid precursors; experiment: Methylcellulose-based in vitro colony forming assay, erythroid precursors; type: cell-based; conditions: read-out: IC50, growth inhibition of erythroid precursors
[2] = test system: BH3-only proteins; conditions: no reference printed with the sentence; cited from earlier work
[3] = test system: human hematopoietic progenitors: common myeloid precursors; experiment: Methylcellulose-based in vitro colony forming assay, common myeloid precursors; type: cell-based; conditions: read-out: IC50, growth inhibition of common myeloid precursors
[4] = test system: relapsed/refractory lymphoid malignancies; experiment: Tumor response and survival; type: in vivo, human
[5] = test system: patients with relapsed or refractory lymphoid malignancies; experiment: Phase 1 dose-escalation study: toxicity and DLT
[6] = test system: xenograft model of mantle cell lymphoma; conditions: ref [11]; cited from earlier work
[7] = test system: BCL-2 dependent human small cell lung cancer (SCLC) cell line; conditions: within 2 hours of treatment; ref [11], [27]; cited from earlier work
[8] = human, in vivo
[9] = test system: animal models; experiment: Projected effective exposure from animal models; type: in vivo; conditions: based on animal models
[10] = clinical; conditions: human, in vivo
[11] = test system: patients with relapsed or refractory lymphoid malignancies; conditions: in vivo
[12] = test system: circulating platelets; experiment: Pharmacodynamic effect on circulating platelets; type: in vivo, human; conditions: platelet nadir versus navitoclax AUC, n=35 patients
[13] = test system: BCL-XL and BCL-2 over expressing prolymphocytic murine cell lines; conditions: coimmunoprecipitation; ref [11], [27]; cited from earlier work
[14] = Pharmacokinetic profile in patients
[15] = test system: hematological cell lines; conditions: in 11 of 23 hematological cell lines, ref [10]; cited from earlier work
[16] = test system: CD3+ cells (T-cells); experiment: Pharmacodynamic effect on circulating CD3+ cells; type: in vivo, human; conditions: after 14 days of drug exposure (day 14 of cycle 1), at least 200 mg
In short: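 Patients with relapsed or refractory lymphoid malignancies took the test compound orally each day. Two schedules were used: days 1–14 of a 21-day cycle, or continuous dosing after a 150 mg lead-in lasting 7–14 days. Circulating CD3+ counts were compared with baseline. The P-value for the change from baseline came from a Sign-test because the data were skewed.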

[17] = test system: murine xenograft model of acute lymphocytic leukemia; conditions: ref [11]; cited from earlier work
[18] = test system: patients; conditions: cited from earlier work; for clinical activity: clinical testing, [24]; for clinical activity / on-target pharmacodynamic effects on platelets: ref [23]; for dose-limiting toxicities: gossypol ref [23], obatoclax ref [24]; for on-target pharmacodynamic effects on platelets: review of toxicities, [25]–[28]
[19] = Grade 1/2, Continuous (21/21) Schedule MTD 325 mg (N=5)
[20] = Grade 1/2, Intermittent (14/21) Schedule All Patients (N=38)
[21] = Grade 3/4, Continuous (21/21) Schedule All Patients (N=17)
[22] = Grade 3/4, Continuous (21/21) Schedule MTD 325 mg (N=5)
[23] = Grade 3/4, Intermittent (14/21) Schedule All Patients (N=38)
[24] = Grade 3/4, Intermittent (14/21) Schedule MTD 315 mg (N=9)

CN(C)CC[C@H](CSc1ccccc1)Nc1ccc(S(=O)(=O)NC(=O)c2ccc(N3CCN(Cc4ccccc4-c4ccc(Cl)cc4)CC3)cc2)cc1[N+](=O)[O-] [ABT-737]
IC50 [1]: 1000 nM
binding affinity relative to previously reported compounds [2]: two to three orders of magnitude greater
IC50 [3]: 900 nM

CC1(C)CCC(c2ccc(Cl)cc2)=C(CN2CCN(c3ccc(C(=O)NS(=O)(=O)c4ccc(N[C@H](CCN5CCOCC5)CSc5ccccc5)c(S(=O)(=O)C(F)(F)F)c4)cc3)CC2)C1 [Navitoclax]
median PFS ([4]; 16 patients with follicular lymphoma, IQR 42-92): 88 days
patients achieving a PR ([4]; CLL/SLL patients with measurable adenopathy): 8 of 16
PR in NK/T-cell lymphoma ([4]; NK/T-cell lymphoma): single patient
median overall survival ([4]; all 20 patients with CLL/SLL): has not been reached
median PFS ([4]; all 20 patients with CLL/SLL, IQR 49-309): 246 days
reduction in leukemia cells ([4]; all seven patients with CLL): ≥ 50%
patients with measurable tumor reduction ([4]; follicular lymphoma): 6 of 16
patients with some tumor reduction ([4]; patients with evaluable adenopathy, all dose levels): 21 of 46
cycles until response, median (range) ([4]; responders across dose levels and tumor types): 3.5 (2–10) cycles
All Infections, patients n (%) [5, 19]: 5 (100%)
Herpes Zoster, patients n (%) [5, 19]: 1 (20%)
All Infections, patients n (%) [5, 20]: 25 (66%)
Herpes Zoster, patients n (%) [5, 20]: 0
All Infections, patients n (%) ([5]; Grade 1/2, Intermittent (14/21) Schedule MTD 315 mg (N=9)): 8 (89%)
All Infections, patients n (%) [5, 21]: 0
Herpes Zoster, patients n (%) [5, 21]: 0
All Infections, patients n (%) [5, 22]: 0
Herpes Zoster, patients n (%) [5, 22]: 0
All Infections, patients n (%) [5, 23]: 6 (16%)
Herpes Zoster, patients n (%) [5, 23]: 1 (3%)
All Infections, patients n (%) [5, 24]: 1 (11%)
Herpes Zoster, patients n (%) [5, 24]: 0
safe tolerated dose ([5]; intermittent (14/21) schedule, oral once daily): 315 mg
patients who required at least one dose reduction ([5]; overall dose levels): 11 patients
effect on cure rate of rituximab plus chemotherapy [6]: significantly improved
cytochrome c [7]: increase
cytosolic BAX [7]: dose-dependent decrease
dose levels at which projected effective exposure was achieved [8]: at least 315 mg/day
t½ ([8]; 315 mg): 15·1 ± 3·0 h
increase of oral bioavailability by food ([8]; po): approximately 20%
CL/F (apparent oral clearance) ([8]; po, 315 mg): 4·1 ± 2·1 L/h
projected effective exposure (AUC) [9]: 55000 to 88000 ng·h/mL
half-life [10]: ~17 h
All Infections, patients n (%) ([11]; human): 14 (82%)
Herpes Zoster, patients n (%) ([11]; human): 1 (6%)
dose selected for phase II study ([11]; human): 325 mg
grade 1/2 fatigue, number of patients ([11]; human): 21 patients
grade 3/4 neutropenia, number of patients ([11]; human): 17 patients
grade 3/4 thrombocytopenia, number of patients ([11]; human): 29 patients
recommended phase 2 dose ([11]; human): 325 g/day
patients who developed respiratory infections and/or bronchitis [11]: Eight
patients who withdrew their consent for treatment [11]: 6 patients
severity of the platelet nadirs [12]: concentration dependent
BIM:BCL-2 family protein interactions [13]: dose-dependent decrease
time to peak concentrations (Cmax) post-dose ([14]; 14/21-day schedule, overall): approximately 9 hours
detection in urine (renal elimination) ([14]; 24-hour urine collection after dosing on C1 D–3): could not be detected
dose dependence of exposure ([14]; between 10 mg and 440 mg): dose-proportional
EC50 [15]: < 1000 nM
median reduction of circulating CD3+ cells [16]: 241 CD3+ cells/µl
tumor response in xenograft [17]: durable and complete tumor regressions

Cc1cc2c(C(C)C)c(O)c(O)c(C=O)c2c(O)c1-c1c(C)cc2c(C(C)C)c(O)c(O)c(C=O)c2c1O [gossypol]
clinical activity [18]: little to no clinical activity
dose-limiting toxicities [18]: gastrointestinal side effects
on-target pharmacodynamic effects on platelets [18]: no on-target pharmacodynamic effects on platelets

COC1=CC(c2cc3ccccc3[nH]2)=N/C1=C\c1[nH]c(C)cc1C [obatoclax]
clinical activity [18]: little to no clinical activity
dose-limiting toxicities [18]: Infusion-related somnolence and neurologic symptoms
on-target pharmacodynamic effects on platelets [18]: no on-target pharmacodynamic effects on platelets
